Reference: ChEMBL document CHEMBL4130552, “Design, synthesis and biological evaluation of novel benzimidazole amidines as potent multi-target inhibitors for the treatment of non-small cell lung cancer” (Eur J Med Chem, 2018)

Legend:
[1] = test system: WI-38; test: Antiproliferative activity against human WI38 cells after 72 hrs by MTT assay; format: cell-based; conditions: WI-38, 72 h
Summary of the method: (§1)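 Cells seeded at 5000/well on day 0 in medium with 10% FBS, 2 mM L-glutamine, penicillin/streptomycin, 37 °C, 5% CO2. Compounds added at five 10-fold dilutions with DMSO ≤0.1%, then 72 h exposure. MTT absorbance converted to percentage growth versus untreated wells. IC50 by linear regression between bracketing concentrations. Quadruplicate points, three independent experiments.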

[2] = test system: A549; test: Antiproliferative activity against human A549 cells after 72 hrs by MTT assay; format: functional, cell-based; conditions: A549, 72 h; summary of the method: as §1
[3] = test system: HeLa; test: Antiproliferative activity against human HeLa cells after 72 hrs by MTT assay; format: functional, cell-based; summary of the method: as §1
[4] = test system: SW-620; test: Antiproliferative activity against human SW620 cells after 72 hrs by MTT assay; format: functional, cell-based; conditions: SW-620, 72 h; summary of the method: as §1
[5] = test system: CFPAC-1; test: Antiproliferative activity against human CFPAC-1 cells after 72 hrs by MTT assay; format: functional, cell-based; conditions: CFPAC-1, 72 h; summary of the method: as §1
[6] = target: MAP kinase p38 (Homo sapiens, UniProt O15264+Q15759+Q16539+P53778); test: Inhibition of MAPK p38 (unknown origin); format: protein assay
[7] = Selectivity ratio of IC50 for human A549 cells to IC50 for human SW620 cells; format: functional
[8] = Selectivity ratio of IC50 for human CFPAC-1 cells to IC50 for human SW620 cells; format: functional
[9] = Selectivity ratio of IC50 for human HeLa cells to IC50 for human SW620 cells; format: functional

SMILES	IC50 [2] [µM]	IC50 [3] [µM]	IC50 [4] [µM]	IC50 [6] [µM]	IC50 [1] [µM]	IC50 [5] [µM]	Ratio IC50 [7]	Ratio IC50 [8]	Ratio IC50 [9]
Cc1ccc(-n2nc(C(C)(C)C)cc2NC(=O)Nc2nc(CCOCc3ccncc3)cs2)cc1				0.586					
N=C(N)c1ccc2[nH]c(-c3ccc(OCc4cn(-c5ccc(I)cc5)nn4)cc3)nc2c1	0.45	6.45	0.95		0.62	21.5			
Brc1ccc(-c2c[nH]c([C@@H]3Cc4ccccc4CN3)n2)cc1				1.9					
CC(C)NC(=N)c1ccc2[nH]c(CCc3cn(-c4ccc(Cl)cc4)nn3)nc2c1	33.4	3.11	56.8		3.71	36.1			
N=C(N)c1ccc2[nH]c(-c3ccc(OCc4cn(-c5ccccc5)nn4)cc3)nc2c1	53.3	18.8	31.5		8.08	29.9			
N=C(N)c1ccc2[nH]c(-c3ccc(OCc4cn(-c5ccc(Cl)cc5)nn4)cc3)nc2c1	0.05	0.8	7.57		5.03	18.5			
Cl.Clc1ccc(Cn2cc(COc3ccc(-c4nc5cc(C6=NCCN6)ccc5[nH]4)cc3)nn2)cc1	9.34	5.06	0.05		5.77	6.82	>100	>100	>100
c1ccc(-n2cc(COc3ccc(-c4nc5cc(C6=NCCN6)ccc5[nH]4)cc3)nn2)cc1	49.7	7.78	29.6		0.1	26.2			

Second part, led by results:

IC50 [2] [µM]	IC50 [3] [µM]	IC50 [4] [µM]	IC50 [6] [µM]	SMILES	IC50 [1] [µM]	IC50 [5] [µM]	Ratio IC50 [7]	Ratio IC50 [8]	Ratio IC50 [9]
8.37	0.59	37.9		CC(C)NC(=N)c1ccc2[nH]c(-c3ccc(OCc4cn(-c5ccc(F)cc5)nn4)cc3)nc2c1	0.66	0.71			
0.59	2.69	6.35		FC(F)(F)c1ccc(-n2cc(COc3ccc(-c4nc5cc(C6=NCCN6)ccc5[nH]4)cc3)nn2)cc1	0.69	0.65			
4.98	> 100	36.5		CC(C)NC(=N)c1ccc2[nH]c(-c3ccc(OCc4cn(Cc5ccc(Cl)cc5)nn4)cc3)nc2c1	0.7	> 100			
85.8	13.7	50.1		CC(C)NC(=N)c1ccc2[nH]c(-c3ccc(OCc4cn(-c5ccc(C(F)(F)F)cc5)nn4)cc3)nc2c1	0.32	> 100			
0.84	0.32	0.36		N=C(N)c1ccc2[nH]c(-c3ccc(OCc4cn(-c5ccc(C(F)(F)F)cc5)nn4)cc3)nc2c1	0.52	2.09			
> 100	16.6	62.1		CC(C)NC(=N)c1ccc2[nH]c(-c3ccc(OCc4cn(-c5ccccc5)nn4)cc3)nc2c1	0.99	> 100			
